# Measurements pooled from the literature.
# Each line is one published result; the experiments were not run side by side.
# Target: Tyrosine-protein kinase Blk (BLK, Homo sapiens, UniProt P51451)
read-out,mode,technique,concentration,endpoint,value,Structure (SMILES)
cell-free assay,,competition with immobilised ligand,1 µM,remaining binding,100%,O=C(O)[C@H]1[C@H](Cn2nnc3ccccc3c2=O)CC[C@@H]1C(=O)c1ccc(OCCC2CCOCC2)cc1
enzyme activity,inhibitor,radiometric,1 µM,remaining activity,29%,CC(C)(C)c1nc(-c2cccc(NS(=O)(=O)c3c(F)cccc3F)c2F)c(-c2ccnc(N)n2)s1
cell-free assay,,,0.5 µM,remaining signal,78.8%,N#CCCc1ccc2c(c1)-c1[nH]c3ccc([N+](=O)[O-])cc3c1CC(=O)N2
enzyme activity,inhibitor,radiometric,1 µM,inhibition,94%,CNC(=O)c1cc2c(Oc3ccc(NC(=O)C4(C(=O)Nc5ccc(F)cc5)CC4)cc3)ccnc2cc1OC
enzyme activity,inhibitor,,5 µM,remaining activity,96.1%,O=C(Nc1cnn(-c2csc(C(=O)NC3COC3)c2)c1)Nc1c(F)cccc1Cl
enzyme activity,,,23.5 nM,remaining activity,1.2%,Cc1ccc(C(=O)Nc2ccc(CN3CCN(C)CC3)c(C(F)(F)F)c2)cc1C#Cc1cnc2cccnn12
cell-free assay,,,20 µM,remaining signal,0.45%,Nc1ncnc2occ(-c3ccc(NC(=O)Nc4cc(C(F)(F)F)ccc4F)cc3)c12
cell-free assay,,,0.5 µM,remaining signal,90.1%,Nc1nc(Nc2ccc(S(N)(=O)=O)cc2)nn1C(=O)c1c(F)cccc1F
cell-free assay,,competition with immobilised ligand,1 µM,remaining binding,93%,COc1ccc2cc(OCC3(C(=O)O)CN(C(=O)c4ccc(F)cc4)C3)ccc2c1
cell-free assay,,,10 µM,remaining signal,0%,Cc1ccc(NC(=O)c2ccc(C)c(C(F)(F)F)c2)cc1C#Cc1nn(C2CCC(O)CC2)c2ncnc(N)c12 (centres unmarked)
enzyme activity,inhibitor,,1 µM,remaining activity,37.5%,CC(C)(O)[C@H]1CC[C@H](Nc2ccc3ncc(-c4cccc(C(F)(F)F)c4)n3n2)CC1
cell-free assay,,competition with immobilised ligand,1 µM,remaining binding,97%,N#Cc1ccc(Nc2ccc3[nH]c(=O)[nH]c3c2)c(Cl)c1
enzyme activity,inhibitor,,1 µM,inhibition,90%,C=CC(=O)Nc1cc(Nc2nccc(Nc3cc(Cl)c(F)cc3C(C)(C)O)n2)c(OC)cc1N1CC[C@@H](N(C)C)C1
cell-free assay,,competition with immobilised ligand,1 µM,remaining binding,65%,O=C(Nc1cccnn1)N1CC(C/C=C/c2cncc(Oc3ccc(C(F)(F)F)cn3)n2)C1
enzyme activity,inhibitor,,0.5 µM,remaining activity,96.2%,O=c1cc(-c2cccc3c2Sc2ccccc2S3)oc(N2CCOCC2)c1
cell-free assay,,competition with immobilised ligand,1 µM,remaining binding,100%,CN(C(=O)c1ccccc1)c1cc(N(C)c2ccc3c(c2)CCc2ccc(C(=O)NCCN4CCOCC4)cc2C3=O)ccc1F
enzyme activity,inhibitor,,1 µM,inhibition,71%,COc1cc2ncnc(Nc3ccc(Oc4ccccc4)c(C)c3C)c2cc1OC
